Many of the other results were omitted from the sample, so hits are more common in it than they were.
IDH1 R132H inh: IDH1 R132H (human) inhibition; IDH1 R132H reductase, diaphorase/resazurin fluorescence, 60 min; O75874; AID 624101; actives 0.18% (n = 70,000); inhibition, % at 10 µM; in the data active means inhibition above about 34%; inconclusive means no clear call, values can overlap the other calls; inactive means below about 11%;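 further: 0% = DMSO and 100% = no enzyme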
T cruzi growth-1: blocks T. cruzi growth in NIH3T3 culture. T. cruzi beta-gal in NIH3T3, GalScreen luminescence, 90 h. inhibition, % at 8.34 µM. actives 5.9% (n = 77,000);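 active means mean inhibition above about 93%, with at least 55% of replicates each passing it, limit read from the data, passing the limit was not always enough; inconclusive means only one of those two conditions holds; inactive means neither condition holds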
GASC1 inh: blocks human GASC-1 (KDM4C) demethylase activity. AID 720574. inhibition, % at 12.5 µM. GST-KDM4C 2-372, H3K9me3 peptide, LANCE TR-FRET. actives 0.15% (n = 96,000);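 active means mean replicate inhibition above about 25%, with at least 55% of replicates also reaching it, limit read from the data, passing the limit was not always enough; inconclusive means only one of those two conditions met; inactive means neither condition met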
Target sequence (Q9H3R0 2-372 limits assumed): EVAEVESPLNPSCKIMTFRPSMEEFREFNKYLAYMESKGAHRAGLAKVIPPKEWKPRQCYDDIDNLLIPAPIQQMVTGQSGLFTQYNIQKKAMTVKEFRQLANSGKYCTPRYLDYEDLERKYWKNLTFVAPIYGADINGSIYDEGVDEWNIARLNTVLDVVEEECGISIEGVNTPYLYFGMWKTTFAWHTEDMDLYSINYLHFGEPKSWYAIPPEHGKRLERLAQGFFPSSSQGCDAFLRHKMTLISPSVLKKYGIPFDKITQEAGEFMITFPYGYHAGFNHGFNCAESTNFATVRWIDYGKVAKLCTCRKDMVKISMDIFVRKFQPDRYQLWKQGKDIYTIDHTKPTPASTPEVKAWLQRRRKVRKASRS
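System – N-terminal GST-fused human GASC-1 (KDM4C) fragment, residues 2-372 · Input – enzyme final amount 10 nM · Technique – LANCE TR-FRET, Eu antibody, ULight-streptavidin, EDTA, ex 340 nm, em 618/671 nm · Medium – HEPES buffer, pH 7.5, plus ascorbate · Incubation – enzyme reaction 30 min, then detection 60 min, both room temperature · Reagent – H3K9me3 peptide with Fe(II)/2OG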
T cruzi growth-2: blocks T. cruzi growth in NIH3T3 host cells. shares compounds with T cruzi growth-1. T. cruzi beta-gal in NIH3T3, GalScreen luminescence, 90 h. inhibition, % at 8.35 µM. actives 72% (n = 5,600). AID 651739;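 active means mean replicate inhibition above about 95% and at least 55% of replicates individually reaching it, limit read from the data; inconclusive means only one of the two criteria is met; inactive means neither criterion is met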
T cruzi growth-3: inhibitors of T. cruzi proliferation; T. cruzi beta-gal in NIH3T3, GalScreen luminescence, 90 h; inhibition, % at 2.09 µM; shares compounds with T cruzi growth-1; AID 651740; actives 21% (n = 5,600);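 active means mean inhibition above about 95%, with at least 55% of replicates also reaching it, limit read from the data; inconclusive means meets just one of the two conditions; inactive means meets neither condition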;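 further: plate controls were neutral control median for no effect and positive control median for full effect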
NIH3T3 tox: NIH/3T3 (mouse) viability loss; shares compounds with T cruzi growth-1; NIH/3T3 viability, CellTiter-Glo ATP luminescence, 90 h; cytotoxicity (signal decrease), % at 8.35 µM; actives 14% (n = 5,600);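 active means mean signal decrease across replicates above about 35% based on untreated-well scatter, with enough replicates individually passing, limit read from the data; inconclusive means no rule stated though some were filed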;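 further: 0% = median of neutral control wells and 100% = median of positive control wells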
3T3 cytotox 2: kills mouse NIH/3T3 fibroblasts | shares compounds with T cruzi growth-1 | NIH/3T3 viability, CellTiter-Glo ATP luminescence, 90 h | inhibition, % at 24.9 µM | actives 56% (n = 5,600);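 active means mean loss of cell viability signal at or above a set limit, and enough replicates individually reaching it; inconclusive means meets only the mean limit or only the replicate share; inactive means meets neither condition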;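 further: 0% = median of neutral control wells and 100% = median of positive control wells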
An asterisk follows results filed as active; ? = inconclusive; · = no result given; + = active, no number.

SMILES | IDH1 R132H inh | T cruzi growth-1 | GASC1 inh | T cruzi growth-2 | T cruzi growth-3 | NIH3T3 tox | 3T3 cytotox 2
COc1ccc(C#Cc2ccc([C@H]3[C@@H](CO)N4CCCCN(C(=O)Nc5ccc(F)cc5)C[C@@H]34)cc2)cc1 | · | 107* | -3 | 104* | 104* | 14 | 24
COc1ccc(NC(=O)Nc2ccc3c(c2)C(=O)N([C@H](C)CO)C[C@@H](C)[C@@H](CN(C)S(=O)(=O)c2ccc(Cl)cc2)OCCCC[C@@H](C)O3)cc1 | -1 | · | -2 | · | · | · | ·
O=C(C1CCCC1)N1C[C@H]2[C@@H](c3ccccc31)[C@H](CO)N2C(=O)c1ccccc1F | · | 100* | 4 | 90 | 38 | 6 | ?
Cc1ccc(CN(CC(=O)O)S(=O)(=O)c2c(C)cc(C)cc2C)cc1 | 0 | · | · | · | · | · | ·
C[C@H]1CN([C@@H](C)CO)S(=O)(=O)c2ccc(C#Cc3ccc(F)cc3)cc2O[C@@H]1CN(C)S(=O)(=O)c1cn(C)cn1 | 0 | 122* | · | 103* | 101* | 46* | 49*
C[C@@H]1CN([C@H](C)CO)S(=O)(=O)c2ccc(C#Cc3ccc(F)cc3)cc2O[C@@H]1CN(C)S(C)(=O)=O | 1 | ? | 0 | ? | 59 | 46* | 66*
COc1ccc(C#Cc2ccc3c(c2)O[C@@H](CN(C)C(=O)NC2CCCCC2)[C@H](C)CN([C@H](C)CO)S3(=O)=O)cc1 | 4 | ? | -7 | 103* | 99* | -13 | 13
Cc1ccc(S(=O)(=O)N(C)C[C@@H]2OCCCC[C@H](C)Oc3ccc(NS(=O)(=O)c4ccc(Cl)cc4)cc3C(=O)N([C@@H](C)CO)C[C@H]2C)cc1 | 0 | 106* | 2 | 103* | 71 | -37 | -10
COc1ccc(NC(=O)Nc2ccc3c(c2)C(=O)N([C@@H](C)CO)C[C@@H](C)[C@@H](CN(C)S(=O)(=O)c2ccc(OC)cc2)OCCCC[C@H](C)O3)cc1 | 0 | -48 | 0 | · | · | · | ·
CCc1cnc(N2[C@H](CO)[C@@H](c3ccc(-c4cccc(F)c4)cc3)[C@@H]2C#N)s1 | · | 85 | -1 | · | · | · | ·
COc1ccccc1NC(=O)CSc1ncnc2sc(-c3ccccc3)cc12 | 0 | · | · | · | · | · | ·
Cc1ccccc1S(=O)(=O)N1CC[C@@H]2[C@H](CO)Nc3ccc(-c4ccc(C#N)cc4)cc3[C@@H]21 | · | ? | -5 | 98* | 104* | ? | 67*
COc1cccc(S(=O)(=O)N(C)C[C@@H]2Oc3cc(C#CCC(C)C)ccc3S(=O)(=O)N([C@H](C)CO)C[C@@H]2C)c1 | 3 | 68 | -1 | · | · | · | ·
C[C@@H]1CN([C@@H](C)CO)S(=O)(=O)c2ccc(C3=CCCC3)cc2O[C@@H]1CN(C)Cc1cncnc1 | 3 | 47 | 0 | · | · | · | ·
COc1ccc(S(=O)(=O)N2C[C@H](O)COC[C@@H]3O[C@@H](CC(=O)NCc4ccc(Cl)c(Cl)c4)CC[C@H]32)cc1 | · | 109* | -1 | 101* | -36 | -2 | 62*
C[C@@H]1CN([C@H](C)CO)C(=O)c2c(c3ccccc3n2C)-c2ccccc2CO[C@H]1CN(C)S(=O)(=O)c1cccc(F)c1 | 0 | 66 | -1 | · | · | · | ·
Cc1ccc(-c2ccc([C@@H]3[C@H](CO)N4CCCCN(C(=O)Nc5ccccc5)C[C@@H]34)cc2)cc1 | · | ? | -3 | 105* | 106* | 120* | 105*
C[C@H](CO)N1C[C@H](C)[C@H](CN(C)Cc2ccc3c(c2)OCO3)OCCCC[C@H](C)Oc2ccc(NC(=O)Nc3ccc(F)cc3)cc2C1=O | · | 88 | -4 | · | · | · | ·
Cc1cccc(S(=O)(=O)N2C[C@H]3[C@@H](c4ccccc42)[C@H](CO)N3Cc2cccnc2)c1 | · | 85 | -1 | · | · | · | ·
Cc1ccccc1S(=O)(=O)N1CC[C@@H]2[C@H]1c1cc(-c3ccccc3F)ccc1N[C@@H]2CO | · | -11 | 0 | · | · | · | ·
C[C@@H]1CN([C@@H](C)CO)C(=O)Cc2cc(NS(=O)(=O)c3ccc(Cl)cc3)ccc2O[C@@H]1CN(C)Cc1ccccc1 | 0 | 72 | -1 | · | · | · | ·
C[C@H]1CCCCO[C@@H](CN(C)Cc2ccncc2)[C@@H](C)CN([C@@H](C)CO)C(=O)c2cc(NS(=O)(=O)c3cccs3)ccc2O1 | 6 | 32 | 0 | · | · | · | ·
CSc1nc(SCC(=O)Nc2cccc(C)c2)c2c3c(sc2n1)CCCC3 | 0 | · | · | · | · | · | ·
N#C[C@@H]1[C@H](c2ccc(-c3ccc(F)cc3)cc2)[C@H](CO)N1c1nc(-c2ccccc2)cs1 | · | 101* | 0 | -11 | 31 | -5 | -11
COc1cc(NC(=O)CSc2nc(C)cc(=O)[nH]2)c(OC)cc1Cl | 0 | · | · | · | · | · | ·
SMILES | IDH1 R132H inh | T cruzi growth-1 | GASC1 inh | T cruzi growth-2 | T cruzi growth-3 | NIH3T3 tox | 3T3 cytotox 2
C[C@H]1CN([C@@H](C)CO)C(=O)c2cc(/C=C/c3ccccc3)cnc2O[C@H]1CN(C)Cc1ccccc1F | 0 | 116* | -1 | 104* | 95 | 18 | 41*
Cc1cccc(S(=O)(=O)N2CCCCN3[C@H](CO)[C@H](c4ccc(-c5cccnc5)cc4)[C@H]3C2)c1 | · | 1 | -1 | · | · | · | ·
COc1ccc(-c2nc(SCC(=O)Nc3ccc(Br)c(C)c3C)n[nH]2)cc1 | 0 | · | · | · | · | · | ·
C[C@H]1CN([C@@H](C)CO)C(=O)c2cc(C#CCc3ccccc3)cnc2O[C@@H]1CN(C)CC1CCCC1 | 0 | 109* | 1 | 103* | ? | 19 | 103*
COc1ccc2c3c([nH]c2c1)[C@@H](CO)N(Cc1ccccc1)CC31CN(S(C)(=O)=O)C1 | · | · | 1 | · | · | · | ·
Cc1noc(C)c1S(=O)(=O)N(C)C[C@H]1OCCCC[C@H](C)Oc2ccc(NC(=O)Nc3ccc(C(F)(F)F)cc3)cc2C(=O)N([C@H](C)CO)C[C@H]1C | · | 96 | 1 | · | · | · | ·
C[C@H]1CN([C@@H](C)CO)C(=O)c2cccc(NS(=O)(=O)c3ccc(Cl)cc3)c2O[C@H]1CN(C)Cc1ccc(Oc2ccccc2)cc1 | · | 103 | 0 | · | · | · | ·
COC(=O)[C@H]1[C@H](CO)[C@H]2Cn3c(ccc(-c4cccc(C(=O)N(C)C)c4)c3=O)[C@H]2N1CC1CC1 | · | 44 | 2 | · | · | · | ·
COCC#Cc1ccc2c(c1)O[C@@H](CN(C)CC1CCCCC1)[C@@H](C)CN([C@@H](C)CO)S2(=O)=O | -2 | 105* | -1 | 102* | 85 | 11 | 40*
Cn1cnc(S(=O)(=O)N2CC[C@@H]3[C@H]2c2cc(-c4cccc(F)c4)ccc2N[C@@H]3CO)c1 | · | ? | -1 | 101* | 42 | 3 | 4
C[C@H](CO)N1C[C@H](C)[C@@H](CN(C)Cc2ccc(-c3ccccc3)cc2)Oc2ccc(NC(=O)C3CCCCC3)cc2C1=O | · | 41 | -1 | · | · | · | ·
COc1ccc(NC(=O)Nc2ccc3c(c2)C(=O)N([C@H](C)CO)C[C@@H](C)[C@H](CN(C)S(=O)(=O)c2ccc(Cl)cc2)OCCCC[C@H](C)O3)cc1 | · | 104* | -1 | 110* | 102* | -15 | -22
C/C=C/c1ccc2c(c1)O[C@H](CN(C)C(=O)c1ccccc1)[C@@H](C)CN([C@@H](C)CO)S2(=O)=O | -1 | · | -2 | · | · | · | ·

From PubChem
